Results on 18 molecules are retold here after ChEMBL document CHEMBL1143743, “A new class of anti-thrombosis hexahydropyrazino-[1',2':1,6]pyrido-[3,4-b]-indole-1,4-dions: design, synthesis, logK determination, and QSAR analysis” (Bioorg Med Chem, 2007).

The test system of data set [1] is Rattus norvegicus. Briefly: Antithrombotic activity in Wistar rat assessed as wet thrombus weight at 0.5 umol/kg, iv. The data set is classed as functional. The gist of the method: (§1)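 Male Wistar rats (250–300 g) under ip pentobarbital sodium (80.0 mg/kg). Arteriovenous shunt: polyethylene tube holding a weighed 6 cm thread, filled with heparin sodium (50 IU/ml in NS), joins left jugular vein to right carotid artery. Heparin, then compound in NS (kept on ice), injected through the tube; blood flows 15 min. Thread weighed wet, then dry after 2 weeks in a desiccator.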

The test system of data set [2] is Rattus norvegicus. Briefly: Antithrombotic activity in Wistar rat assessed as dry thrombus weight at 0.5 umol/kg, iv. The data set is classed as functional. The gist of the method:
as §1

Data set [3] in a line: HPLC retention, log K of the compound.
In data set [4] the test system is Rattus norvegicus. Briefly: Antithrombotic activity in Wistar rat assessed as wet thrombus weight at 5 nmol/kg, iv. The format is functional. The gist of the method:
as §1

The test system of data set [5] is Rattus norvegicus. Kind of data set: Antithrombotic activity in Wistar rat assessed as wet thrombus weight at 0.5 nmol/kg, iv. The format is functional. The gist of the method:
as §1

Data set [6] concerns Rattus norvegicus. Kind of data set: Antithrombotic activity in Wistar rat assessed as dry thrombus weight at 5 nmol/kg, iv. The format is functional. The gist of the method:
as §1

Data set [7] relates to Rattus norvegicus. Briefly: Antithrombotic activity in Wistar rat assessed as dry thrombus weight at 0.5 nmol/kg, iv. The data set is classed as functional. The gist of the method: as §1
The test system of data set [8] is Rattus norvegicus. Briefly: Antithrombotic activity in Wistar rat assessed as wet thrombus weight at 0.5 umol/kg, po. The data set is classed as functional. The gist of the method:
(§2)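 Compound in NS given orally to male Wistar rats (250–300 g), which were then anesthetized with ip pentobarbital sodium (80.0 mg/kg). Thirty min later the carotid artery and jugular vein were exposed. Blood ran 15 min through a polyethylene-tube shunt holding a thread. Wet thrombus weighed, then dry weight recorded after 2 weeks in a desiccator.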

The test system of data set [9] is Rattus norvegicus. Briefly: Antithrombotic activity in Wistar rat assessed as dry thrombus weight at 0.5 umol/kg, po. The format is functional. The gist of the method:
as §2

Data set [10] has as its system Plasma. Briefly: Inhibition of ADP-induced platelet aggregation in pig platelet rich plasma. The format is functional, cell-free. The settings on record: Sus scrofa. The gist of the method: (§3)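 Pig blood anticoagulated with 0.38% sodium citrate (final). PRP taken at 100 g for 10 min, PPP at 1,500 g for 10 min, platelets adjusted to 2 × 10⁸/ml with autologous PPP. Compound in NS (1–0.01 μmol/L final) added to 0.5 ml PRP. Aggregation induced with PAF (10^-7 mol/L final) or ADP (10^-5 mol/L final), followed turbidimetrically at 37 °C for 5 min. Peak height (Am%) compared with NS control; IC50 derived.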

Data set [11] has as its system Plasma. Kind of data set: Inhibition of PAF-induced platelet aggregation in pig platelet rich plasma. The data set is classed as functional, cell-free. The settings on record: Sus scrofa. The gist of the method: as §3
Data set [12] has as its system Rattus norvegicus. Briefly: Antithrombotic activity in Wistar rat assessed as wet thrombus weight at […], iv. The format is functional.
Data set [13] has as its system Rattus norvegicus. Briefly: Antithrombotic activity in Wistar rat assessed as dry thrombus weight at […], iv. The format is functional.

Take `C[C@@H]1NC(=O)[C@@H]2Cc3c([nH]c4ccccc34)CN2C1=O`: the Activity in the data set with Rattus norvegicus [1] was determined as 12.05 mg; in the data set on Rattus norvegicus [2], 3.83 mg. The “log K” value in data set [3] is given as 0.47.
With `O=C1N[C@@H](Cc2ccccc2)C(=O)N2Cc3[nH]c4ccccc4c3C[C@@H]12`, the Activity in the data set with Rattus norvegicus [1] turned out to be 8.58 mg; in the data set with Rattus norvegicus [2], 1.33 mg; in the data set on Rattus norvegicus [4], 13.3 mg; in the data set on Rattus norvegicus [5] it was 15.3 mg; in the data set on Rattus norvegicus [6], 2.08 mg; with Rattus norvegicus [7], 2.39 mg. For the same molecule, the “log K” value in [3] is 1.05.
On to `O=C1N[C@@H](CO)C(=O)N2Cc3[nH]c4ccccc4c3C[C@@H]12`, for which the Activity in the data set with Rattus norvegicus [1] is reported as 9.44 mg; in the data set with Rattus norvegicus [2], 2.98 mg. The “log K” value in data set [3] is reported as -0.16.
Regarding `O=C1N[C@@H](Cc2ccc(O)cc2)C(=O)N2Cc3[nH]c4ccccc4c3C[C@@H]12`, the Activity is listed as 10.49 mg in the data set with Rattus norvegicus [1] and 3.3 mg in the data set with Rattus norvegicus [2]. In addition, the “log K” value in [3] turned out to be 0.01.
`CSCC[C@@H]1NC(=O)[C@@H]2Cc3c([nH]c4ccccc34)CN2C1=O`: the Activity is listed as 10.41 mg with Rattus norvegicus [1] and 3.28 mg in the data set with Rattus norvegicus [2]. In data set [3], the “log K” value worked out at 0.97.
On to `O=C1NCC(=O)N2Cc3[nH]c4ccccc4c3C[C@@H]12`, for which the Activity with Rattus norvegicus [1] came to 10.68 mg; with Rattus norvegicus [2], 3.39 mg; with Rattus norvegicus [8] it was 11.57 mg; in the data set on Rattus norvegicus [9], 3.67 mg. Besides, the “log K” value in data set [3] is given as 0.19.
Consider `NC(=O)CC[C@@H]1NC(=O)[C@@H]2Cc3c([nH]c4ccccc34)CN2C1=O`, for which the Activity was 11.1 mg in the data set with Rattus norvegicus [1] and 3.52 mg in the data set with Rattus norvegicus [2]. The “log K” value in data set [3] is on record as 0.28.
As for `NC(=O)C[C@@H]1NC(=O)[C@@H]2Cc3c([nH]c4ccccc34)CN2C1=O`, the Activity in the data set with Rattus norvegicus [1] is 9.54 mg; in the data set on Rattus norvegicus [2] it was 3.03 mg. Moreover, in data set [3], the “log K” value is 0.21.
`CCC(C)[C@@H]1NC(=O)[C@@H]2Cc3c([nH]c4ccccc34)CN2C1=O` (stereo partly drawn): the figures for the Activity in the data set with Rattus norvegicus [1] and in the data set on Rattus norvegicus [2] were 12.45 mg and 3.95 mg, respectively. In addition, the “log K” value in data set [3] came out at 1.26.
The like results for `O=C(O)CC[C@@H]1NC(=O)[C@@H]2Cc3c([nH]c4ccccc34)CN2C1=O` were, in that order, 10.42 mg, 3.31 mg and 0.21.
Take `O=C(O)C[C@@H]1NC(=O)[C@@H]2Cc3c([nH]c4ccccc34)CN2C1=O`: the Activity in the data set on Rattus norvegicus [1] was determined as 12.26 mg; in the data set on Rattus norvegicus [2], 3.89 mg; with Rattus norvegicus [8], 12.42 mg; in the data set with Rattus norvegicus [9], 3.94 mg. Besides, the “log K” value in [3] came out at 0.15.
Turning to `N=C(N)NCCC[C@@H]1NC(=O)[C@@H]2Cc3c([nH]c4ccccc34)CN2C1=O`, the Activity in the data set with Rattus norvegicus [1] turned out to be 8.62 mg; in the data set with Rattus norvegicus [2], 1.22 mg; in the data set on Rattus norvegicus [4] it was 14.52 mg; with Rattus norvegicus [5], 15.71 mg; in the data set with Rattus norvegicus [6], 2.27 mg; in the data set on Rattus norvegicus [7] it was 2.45 mg. The “log K” value in data set [3] is given as -0.58.
Consider `NCCCC[C@@H]1NC(=O)[C@@H]2Cc3c([nH]c4ccccc34)CN2C1=O`, for which the Activity with Rattus norvegicus [1] was determined as 12.78 mg; in the data set on Rattus norvegicus [2], 4.06 mg; in the data set on Rattus norvegicus [8] it was 11.75 mg; with Rattus norvegicus [9], 3.73 mg. In data set [3], the “log K” value is on record as -0.26.
Turning to `CC(C)[C@@H]1NC(=O)[C@@H]2Cc3c([nH]c4ccccc34)CN2C1=O`, the IC50 in the data set on Plasma [10] stood at 112 nM; in the data set on Plasma [11], 294 nM. The Activity in the data set on Rattus norvegicus [1] is 8.19 mg; with Rattus norvegicus [2], 1.2 mg; in the data set on Rattus norvegicus [4], 14.79 mg; in the data set with Rattus norvegicus [5] it was 16.88 mg; in the data set on Rattus norvegicus [6], 2.31 mg; in the data set on Rattus norvegicus [7], 2.64 mg. In data set [3], the “log K” value is on record as 0.97.
With `CC(C)C[C@@H]1NC(=O)[C@@H]2Cc3c([nH]c4ccccc34)CN2C1=O`, the Activity was 10.4 mg in the data set with Rattus norvegicus [1] and 3.3 mg in the data set with Rattus norvegicus [2]. Moreover, in data set [3], the “log K” value is given as 1.32.
Consider `CC(O)[C@@H]1NC(=O)[C@@H]2Cc3c([nH]c4ccccc34)CN2C1=O` (stereo partly drawn), for which the Activity turned out to be 11.49 mg with Rattus norvegicus [1] and 3.65 mg in the data set on Rattus norvegicus [2]. Also, in data set [3], the “log K” value is on record as -0.14.
For the molecule `O=C1NC(CS)C(=O)N2Cc3[nH]c4ccccc4c3C[C@@H]12` (single isomer, unassigned), the figures for the Activity in the data set with Rattus norvegicus [1] and in the data set on Rattus norvegicus [2] were 9.06 mg and 2.88 mg, respectively. Moreover, the “log K” value in [3] was found to be 0.71.
Regarding `CC(=O)Oc1ccccc1C(=O)O` [ASPIRIN], the Activity turned out to be 7.56 mg with Rattus norvegicus [12] and 2.4 mg in the data set with Rattus norvegicus [13].
